Assay results from ChEMBL document CHEMBL1145382, “Novel ergopeptides as dual ligands for adenosine and dopamine receptors” (J Med Chem, 2007).
pKd: −log10 of the molar value. Active and inactive are the calls of the source. The rule behind the calls is not given here.

Assays:
Adenosine receptor A2a [1] = biological target: T1, Adenosine receptor A2a (Homo sapiens, UniProt P29274); experiment: Displacement of [3H]CGS 21680 from adenosine A2A receptor in lamb striatum membrane after 2 hrs; type: cell membranes, Ovis aries; conditions: target entry is the homologue from another species
T1 sequence (P29274 whole entry): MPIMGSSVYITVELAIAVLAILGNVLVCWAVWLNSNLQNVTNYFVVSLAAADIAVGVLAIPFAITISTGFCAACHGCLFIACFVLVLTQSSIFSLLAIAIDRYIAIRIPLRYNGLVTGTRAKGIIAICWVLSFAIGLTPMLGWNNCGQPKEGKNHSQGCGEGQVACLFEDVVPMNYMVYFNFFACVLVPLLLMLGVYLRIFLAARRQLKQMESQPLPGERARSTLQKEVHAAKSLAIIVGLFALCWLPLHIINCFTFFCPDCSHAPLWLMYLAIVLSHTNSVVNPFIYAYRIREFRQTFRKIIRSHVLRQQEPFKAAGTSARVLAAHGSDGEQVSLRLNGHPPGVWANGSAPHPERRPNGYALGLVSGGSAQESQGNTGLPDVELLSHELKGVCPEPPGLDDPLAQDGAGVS
How it was run: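 Lamb striatal membranes (0.5 mg protein/mL), 22 °C, 50 mM Tris-HCl pH 7.4, with increasing ergopeptide concentrations. Conditions per receptor: D1 1.2 nM [3H]SCH 23390, 1 mM dopamine nonspecific. D2 0.9 nM [3H]YM 09151-2, 100 µM raclopride nonspecific. A1 2.2 nM [3H]R-PIA, 10 mM MgCl2, 0.2 U/mL ADA, 50 µM R-PIA nonspecific. A2A 20.1 nM [3H]CGS 21680, 10 mM MgCl2, 2 U/mL ADA, 1 mM CGS 21680 nonspecific. Filtration, scintillation counting. KD by nonlinear one- or two-site fit. Three to six determinations.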

[2] = biological target: D(1A) dopamine receptor (Homo sapiens) (UniProt P21728); experiment: Displacement of [3H]SCH 23390 from dopamine D1 receptor in lamb striatum membrane at 50 uM after 1 hr; type: cell membranes; conditions: Ovis aries, target entry is the homologue from another species
D(1A) dopamine receptor (Homo sapiens), sequence (P21728 whole entry): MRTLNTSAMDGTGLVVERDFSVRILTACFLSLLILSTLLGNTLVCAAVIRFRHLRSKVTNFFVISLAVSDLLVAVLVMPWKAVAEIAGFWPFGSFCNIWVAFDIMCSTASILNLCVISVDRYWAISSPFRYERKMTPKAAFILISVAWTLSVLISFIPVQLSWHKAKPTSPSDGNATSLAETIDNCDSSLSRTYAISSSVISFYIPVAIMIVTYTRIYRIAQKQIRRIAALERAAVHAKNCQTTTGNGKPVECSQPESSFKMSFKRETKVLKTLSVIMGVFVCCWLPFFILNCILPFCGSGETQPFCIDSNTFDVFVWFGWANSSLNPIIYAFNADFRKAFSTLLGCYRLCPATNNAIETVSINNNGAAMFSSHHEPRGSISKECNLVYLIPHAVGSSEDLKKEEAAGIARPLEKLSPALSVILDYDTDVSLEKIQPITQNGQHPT
How it was run: (§1)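 Single-concentration screen at 50 µM ergopeptide on lamb striatal membranes (0.5 mg protein/mL), 22 °C, 50 mM Tris-HCl pH 7.4. Radioligands: [3H]SCH 23390 1.2 nM (D1), [3H]YM 09151-2 0.9 nM (D2), [3H]R-PIA 2.2 nM (A1, with MgCl2 and ADA), [3H]CGS 21680 20.1 nM (A2A, with MgCl2 and ADA). Specific binding displaced, after filtration and scintillation counting.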

[3] = biological target: D(2) dopamine receptor (Homo sapiens) (UniProt P14416); experiment: Displacement of [3H]YM 09151-2 from dopamine D2 receptor in lamb striatum membrane at 50 uM after 2 hrs; type: cell membranes; conditions: Ovis aries, target entry is the homologue from another species; how it was run: as §1
D(2) dopamine receptor (Homo sapiens), sequence (P14416 whole entry): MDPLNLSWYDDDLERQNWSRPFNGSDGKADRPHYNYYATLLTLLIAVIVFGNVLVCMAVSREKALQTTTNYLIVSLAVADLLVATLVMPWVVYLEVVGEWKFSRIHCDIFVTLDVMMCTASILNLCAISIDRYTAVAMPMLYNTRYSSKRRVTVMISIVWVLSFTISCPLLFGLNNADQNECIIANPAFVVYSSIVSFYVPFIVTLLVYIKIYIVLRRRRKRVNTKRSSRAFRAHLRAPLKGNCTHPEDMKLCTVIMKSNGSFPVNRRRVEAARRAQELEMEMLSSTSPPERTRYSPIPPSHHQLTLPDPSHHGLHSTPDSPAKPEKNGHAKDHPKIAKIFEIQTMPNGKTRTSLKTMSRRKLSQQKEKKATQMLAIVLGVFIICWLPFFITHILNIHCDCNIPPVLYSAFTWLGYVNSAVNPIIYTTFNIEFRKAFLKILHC

[4] = biological target: T2, Adenosine receptor A1 (Homo sapiens) (UniProt P30542); experiment: Displacement of [3H]R-PIA from adenosine A1 receptor in lamb striatum membrane at 50 uM after 1 hr; type: cell membranes; conditions: Ovis aries, target entry is the homologue from another species; how it was run: as §1
T2 sequence (whole entry): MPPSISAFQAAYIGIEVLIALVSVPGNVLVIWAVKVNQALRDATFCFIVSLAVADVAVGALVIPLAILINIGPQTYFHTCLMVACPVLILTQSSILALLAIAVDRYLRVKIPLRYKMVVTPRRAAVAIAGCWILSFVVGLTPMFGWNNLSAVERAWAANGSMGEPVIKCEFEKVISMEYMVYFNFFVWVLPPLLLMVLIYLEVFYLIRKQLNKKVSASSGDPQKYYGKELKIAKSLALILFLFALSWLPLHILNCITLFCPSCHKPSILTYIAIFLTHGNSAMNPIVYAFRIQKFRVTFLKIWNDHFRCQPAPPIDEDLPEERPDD

Adenosine receptor A2a [5] = biological target: T1, Adenosine receptor A2a; experiment: Displacement of [3H]CGS 21680 from adenosine A2A receptor in lamb striatum membrane at 50 uM after 2 hrs; type: cell membranes; conditions: Ovis aries, target entry is the homologue from another species; how it was run: as §1
Adenosine receptor A2a [6] = biological target: T1, Adenosine receptor A2a; experiment: Antagonist activity at adenosine A2A receptor in SH-SY5Y cells assessed as CGS-induced intracellular cAMP production at 50 uM; type: functional, cell-based
How it was run: (§2)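 SH-SY5Y neuroblastoma cells, endogenous A2AR, stably carrying human D2LR. Serum-starved 12-16 h, in HBSS with 50 µM zardaverine for 10 min, then 50 µM ergopeptide, alone or with the A2AR agonist CGS. 35 min total incubation. cAMP by competitive enzyme immunoassay. Three to six determinations, Student's t test.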

[7] = biological target: T2, Adenosine receptor A1 (Homo sapiens); experiment: Agonist activity at adenosine A1 receptor transfected in mouse L(tk-) cells assessed as decrease in forskolin-induced cAMP levels; type: functional, cell-based
How it was run: (§3)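 Mouse Ltk- fibroblasts cotransfected with human A1R and D1R, preincubated 5-10 min at 22 °C with 50 µM SCH to block D1R. Then 50 µM zardaverine, 10 µM forskolin, and 50 µM ergopeptide, with or without 20 nM R-PIA or 50 µM DPCPX. 35 min total. cAMP by enzyme immunoassay. Three to six determinations.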

[8] = biological target: T2, Adenosine receptor A1 (Homo sapiens); experiment: Antagonist activity at adenosine A1 receptor transfected in mouse L(tk-) cells assessed as inhibition of R-PIA-induced decrease in forskolin-induced cAMP levels; type: functional, cell-based; how it was run: as §3
Adenosine receptor A2a [9] = biological target: T1, Adenosine receptor A2a; experiment: Agonist activity at adenosine A2A receptor in SH-SY5Y cells assessed as CGS-induced intracellular cAMP production at 50 uM; type: functional, cell-based; how it was run: as §2
[10] = biological target: D(2) dopamine receptor (Homo sapiens) (UniProt P14416); experiment: Antagonist activity at dopamine D2 receptor in SH-SY5Y cells assessed as effect on forskolin-activated intracellular cAMP production at 50 uM; type: functional, cell-based
How it was run: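 SH-SY5Y cells expressing human D2LR, preincubated 5-10 min at 22 °C with 5 µM ZM to block A2AR. Then 50 µM zardaverine, 10 µM forskolin, and 50 µM ergopeptide, with or without 150 nM quinpirole or 50 µM raclopride. 35 min total. cAMP by enzyme immunoassay. Three to six determinations, t test.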

[11] = biological target: D(1A) dopamine receptor (Homo sapiens) (UniProt P21728); experiment: Agonist activity at dopamine D1 receptor transfected in mouse L(tk-) cells assessed as stimulation of cAMP levels; type: functional, cell-based
How it was run: (§4)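 Mouse Ltk- fibroblasts cotransfected with human A1R and D1R, serum-starved 12-16 h. In HBSS with 50 µM zardaverine, then 50 µM ergopeptide, with or without 20 nM SKF or 50 µM SCH. 35 min total incubation. cAMP by competitive enzyme immunoassay. Three to six determinations, t test.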

[12] = biological target: D(1A) dopamine receptor (Homo sapiens) (UniProt P21728); experiment: Antagonist activity at dopamine D1 receptor transfected in mouse L(tk-) cells assessed as inhibition of SKF-induced stimulation of forskolin-induced cAMP levels; type: functional, cell-based; how it was run: as §4

SMILES: CC(C)[C@H](NC(=O)[C@@H]1C=C2c3cccc4[nH]cc(c34)C[C@H]2N(C)C1)C(=O)N[C@@H](CCC1CCCCC1)C(=O)N1CCCC(C(N)=O)C1 (some centres not stated)
- pKd (Adenosine receptor A2a [1]): 4.30
- Activity [2]: < 40%
- Activity [3]: < 40%
- Activity [4]: < 40%
- Activity (Adenosine receptor A2a [5]): < 40%
- Activity (Adenosine receptor A2a [6]): Active
- Activity [7]: inactive
- Activity [8]: Active
- Activity (Adenosine receptor A2a [9]): inactive
- Activity [10]: Active
- Activity [11]: Active
- Activity [12]: inactive
